Data on 2 molecules can be found in ChEMBL document CHEMBL4219124, “Alleviating CYP and hERG liabilities by structure optimization of dihydrofuran-fused tricyclic benzo[d]imidazole series - Potent, selective and orally efficacious microsomal prostaglandin E synthase-1 (mPGES-1) inhibitors: Part-2” (Bioorg Med Chem Lett, 2018).

Series [1] deals with Canis familiaris. Kind of series: Oral bioavailability in Beagle dog at 10 mg/kg. The class given is ADME, organism-based, Canis lupus familiaris. The following applies: in vivo. A digest of the protocol: (§1)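 Plasma PK after 1 mg/kg i.v. and 10 mg/kg p.o.; %F from both routes. Rat: male Sprague-Dawley, oral 0.5% methylcellulose suspension, i.v. 20% NMP/20% ethanol/60% PEG 200, n = 3. Dog oral: Tween 80 2.5 μL/mL + 0.5% MC suspension. Monkey oral: same Tween/MC suspension; i.v. 10% NMP/10% ethanol/10% PEG/70% PEG200-water premix.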

Series [2] has as its system Canis familiaris. The experiment in a line: AUC (0 to 24 hrs) in Beagle dog at 10 mg/kg, po. Particulars: in vivo, 24 h. The class given is ADME, organism-based, Canis lupus familiaris. On the set-up: dose 10 mg/kg, time < 24 hr, route oral. The gist of the method: (§2)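 Single oral dose of 10 mg/kg. Cmax and AUC0-24 taken from the oral arm. Rat: male Sprague-Dawley, dosed in 0.5% methylcellulose suspension, mean ± SD (n = 3). Guinea pig: 20% NMP + 0.5% MC suspension, mean ± SD (n = 3). Dog and cynomolgus monkey: 2.5 μL/mL Tween 80 + 0.5 (w/v) MC suspension.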

Series [3] has as its system Cynomolgus monkey. The experiment in a line: Oral bioavailability in cynomolgus monkey at 10 mg/kg. In kind it is ADME, organism-based, Macaca fascicularis. Particulars: in vivo. A digest of the protocol:
as §1

Series [4] is described as follows: Ratio of drug uptake in brain to plasma of Dunkin-Hartley guinea pig LPS-induced hyperalgesia pain model at 10 mg/kg, po administered 2 hrs prior to LPS challenge measured 7 hrs post dose. The class given is ADME, organism-based, Cavia porcellus. Particulars: brain and plasma, read-out: BPR. A digest of the protocol: (§3)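 Guinea pigs dosed orally at 10, 30 or 100 mg/kg 2 h before intraplantar LPS in the right hind paw; thermal hyperalgesia scored. Plasma (ng/mL) and brain (ng/g) levels taken 7 h post dose; brain/plasma ratio computed. Means of 6–9 animals per group, single experiment.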

Series [5] has as its system Cynomolgus monkey. Kind of series: AUC (0 to 24 hrs) in cynomolgus monkey at 10 mg/kg, po. Particulars: in vivo, 24 h. In kind it is ADME, organism-based, Macaca fascicularis. On the set-up: time < 24 hr, dose 10 mg/kg, route oral. The gist of the method: as §2
The target of series [6] is T1, Nuclear receptor subfamily 1 group I member 2 (Homo sapiens, UniProt O75469).
T1 sequence (O75469 whole entry): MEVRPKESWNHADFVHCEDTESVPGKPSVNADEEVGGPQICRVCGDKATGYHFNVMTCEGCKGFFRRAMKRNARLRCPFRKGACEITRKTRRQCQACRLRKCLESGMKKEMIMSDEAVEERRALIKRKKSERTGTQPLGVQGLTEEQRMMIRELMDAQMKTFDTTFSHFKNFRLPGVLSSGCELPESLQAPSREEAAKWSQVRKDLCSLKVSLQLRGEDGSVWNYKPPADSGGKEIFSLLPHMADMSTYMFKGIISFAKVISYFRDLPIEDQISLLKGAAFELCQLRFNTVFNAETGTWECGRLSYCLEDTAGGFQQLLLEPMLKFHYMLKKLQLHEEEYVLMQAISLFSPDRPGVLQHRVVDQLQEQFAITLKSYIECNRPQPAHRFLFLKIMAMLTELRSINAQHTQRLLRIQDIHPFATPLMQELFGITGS
The experiment in a line: Activation of human PXR. The class given is ADME.

In series [7] the test system is Cavia porcellus. Kind of series: Analgesic activity in Dunkin-Hartley guinea pig hyperalgesia pain model assessed as inhibition of LPS-induced hyperalgesia administered orally 2 hrs prior to LPS challenge measured after 4.5 hrs. The class given is functional. Particulars: po. A digest of the protocol:
(§4)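 Guinea pigs received compound orally, once daily, at 10, 30 or 100 mg/kg, 2 h before LPS was injected into the plantar surface of the right paw. Saline-injected animals served as the comparison for thermal hyperalgesia. Plasma and brain drug levels taken 7 h after dosing, mean of n = 6–9 per group, from a single experiment.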

Series [8] deals with Cavia porcellus. The experiment in a line: Analgesic activity in Dunkin-Hartley guinea pig hyperalgesia pain model assessed as inhibition of LPS-induced hyperalgesia at 10 mg/kg, po administered 2 hrs prior to LPS challenge measured after 4.5 hrs relative to control. In kind it is functional. A digest of the protocol:
as §4

Series [9] in a line: Plasma concentration in Dunkin-Hartley guinea pig LPS-induced hyperalgesia pain model at 30 mg/kg, po administered 2 hrs prior to LPS challenge measured 7 hrs post dose. The class given is ADME, organism-based, Cavia porcellus. The gist of the method: as §3
Series [10] in a line: Plasma concentration in Dunkin-Hartley guinea pig LPS-induced hyperalgesia pain model at 100 mg/kg, po administered 2 hrs prior to LPS challenge measured 7 hrs post dose. The class given is ADME, organism-based, Cavia porcellus. A digest of the protocol:
as §3

The nature of series [11]: Drug uptake in brain of Dunkin-Hartley guinea pig LPS-induced hyperalgesia pain model at 100 mg/kg, po administered 2 hrs prior to LPS challenge measured 7 hrs post dose. In kind it is ADME, organism-based, Cavia porcellus. Particulars: read-out: Drug uptake. The gist of the method: as §4
Series [12] can be described thus: Ratio of drug uptake in brain to plasma of Dunkin-Hartley guinea pig LPS-induced hyperalgesia pain model at 30 mg/kg, po administered 2 hrs prior to LPS challenge measured 7 hrs post dose. The class given is ADME, organism-based, Cavia porcellus. The following applies: read-out: BPR. The gist of the method: as §3
A short description of series [13]: Ratio of drug uptake in brain to plasma of Dunkin-Hartley guinea pig LPS-induced hyperalgesia pain model at 100 mg/kg, po administered 2 hrs prior to LPS challenge measured 7 hrs post dose. The class given is ADME, organism-based, Cavia porcellus. Particulars: read-out: BPR. A digest of the protocol: as §3
Series [14] in a line: Ratio of plasma concentration in Dunkin-Hartley guinea pig LPS-induced hyperalgesia pain model to IC50 for mPGES1 in human whole blood. The class given is ADME. Particulars: in vivo.
For series [15], the system named is Cavia porcellus. The experiment in a line: Analgesic activity in Dunkin-Hartley guinea pig MIA-induced osteoarthritic pain model assessed as reversal of incapacitance administered orally on day 3 measured 6 to 7 hrs post dose. In kind it is functional. The gist of the method:
(§5)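 Day 0: monoiodoacetate injected into the right shoulder joint of guinea pigs; saline-injected animals as comparison. Day 3: compound given orally at 100, 250 or 500 mg/kg, and weight-bearing incapacitance on the injected forelimb measured. Plasma sampled at the PD time point, n = 6–8 per group, single experiment.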

The test system of series [16] is Cavia porcellus. The experiment in a line: Analgesic activity in Dunkin-Hartley guinea pig MIA-induced osteoarthritic pain model assessed as reversal of incapacitance at 100 mg/kg, po administered on day 3 measured 6 to 7 hrs post dose relative to control. The class given is functional. The gist of the method: as §5
The test system of series [17] is Cavia porcellus. Kind of series: Analgesic activity in Dunkin-Hartley guinea pig MIA-induced osteoarthritic pain model assessed as reversal of incapacitance at 250 mg/kg, po administered on day 3 measured 6 to 7 hrs post dose relative to control. In kind it is functional. A digest of the protocol:
as §5

Series [18] in a line: Plasma concentration in Dunkin-Hartley guinea pig MIA-induced osteoarthritic pain model at 500 mg/kg, po measured 2 hrs post dose. The class given is ADME, organism-based, Cavia porcellus. The gist of the method:
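Intra-articular MIA into the right shoulder joint on day 0; oral dosing at 100, 250 or 500 mg/kg on day 3, incapacitance (forelimb weight bearing) measured. Plasma concentration sampled 2 h post dose. Means of 6–8 animals per group, single experiment.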

The term AUC denotes the area under the concentration-time curve, a measure of exposure. Regarding `CC1(C)Cc2c(c(C(=O)Nc3ccc(C(F)(F)F)cn3)cc3nc(Nc4c(Cl)cccc4Cl)[nH]c23)O1`, the F in the series with Canis familiaris [1] worked out at 25%. The same molecule registered an AUC in the series with Canis familiaris [2] of 4432 ng·h/mL.
As a reminder, the EC50 is the concentration that produces a half-maximal response. By ED50 is commonly meant the midpoint of the dose-response relation. Usually inhibition in vivo stands for how much of the control response was suppressed. In the series on Cynomolgus monkey [3], `CC1(C)Cc2c(c(C(=O)Nc3ccc(F)c(C(F)(F)F)c3)cc3nc(Nc4c(F)cccc4Cl)[nH]c23)O1` came in with an F of 44%. The results for the Kp at 7 h in series [4], in series [12] and in series [13] were 1.02, 0.6 and 1.06, respectively. In the series on Cynomolgus monkey [5], this molecule yielded an AUC of 9669 ng·h/mL. In [6], this molecule came in with a concentration for a half-maximal effect (EC50) of 2460 nM. Also, the ED50 stood at 39.6 mg/kg in the series with Cavia porcellus [7] and 106 mg/kg in the series with Cavia porcellus [15] (po). For the same molecule, the inhibition in vivo at 10 mg/kg in the series with Cavia porcellus [8] came out at 20%. Also, the concentration at 7 h in series [9] was 145 ng/mL; in series [10], 1080 nM; in series [11], 1150 nM. Besides, the Ratio in [14] is on record as 5. For the same molecule, the Activity result in the series with Cavia porcellus [15] is “Dose-dependent effect”; in the series on Cavia porcellus [16] it was 48%; in the series on Cavia porcellus [17], 73%. In [18], this molecule registered a concentration at 2 h of 3540 nM.
